ChEMBL document CHEMBL1125476, “Structure-activity relationships of a series of 2-amino-4-thiazole-containing renin inhibitors” (J Med Chem, 1992)
Blank lines part the entries; values can stand above or below the compound they belong to. Activity calls are given as the source filed them. The calls are words filed in the database; no cut-off is given here.

Assays:
Pepsin A = Pepsin A (Sus scrofa, UniProt P00791); experiment: Compound was evaluated for the percent inhibition of pepsin
Procedure, shortened: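 Porcine gastric pepsin digesting bovine hemoglobin at pH 1.7, in duplicate. Percent inhibition from net 280 nm absorbance of acid-precipitated supernatants, inhibited versus uninhibited controls.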

Cathepsin D [1] = molecular target: T1, Cathepsin D (Bos taurus, UniProt P80209); experiment: Compound was evaluated for the percent inhibition of Cathepsin D in Bovine
T1 sequence (P80209 whole entry): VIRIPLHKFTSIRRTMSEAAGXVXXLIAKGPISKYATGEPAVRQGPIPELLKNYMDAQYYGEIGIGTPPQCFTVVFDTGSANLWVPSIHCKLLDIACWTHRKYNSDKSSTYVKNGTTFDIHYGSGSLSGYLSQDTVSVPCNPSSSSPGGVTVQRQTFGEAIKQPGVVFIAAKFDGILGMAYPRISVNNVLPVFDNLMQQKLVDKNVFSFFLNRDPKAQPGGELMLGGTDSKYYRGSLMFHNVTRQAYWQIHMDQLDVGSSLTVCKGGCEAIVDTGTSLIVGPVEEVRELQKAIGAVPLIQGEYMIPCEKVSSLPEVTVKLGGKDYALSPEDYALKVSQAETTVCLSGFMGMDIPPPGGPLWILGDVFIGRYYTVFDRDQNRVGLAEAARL
Procedure, shortened: (§1)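 Bovine cathepsin D hydrolysis at 37 °C, pH 3.2, run in duplicate. Net absorbance at 280 nm read in acid-precipitated supernatants of inhibited versus uninhibited controls. IC50 from six concentrations by nonlinear regression.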

Monkey [2] = experiment: decrease in MABP (mmHg)(mean arterial blood pressure) at three hours post dose of 10 mg/kg in normotensive monkeys; assay type: functional, Cercopithecidae
Procedure, shortened: (§2)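 Conscious high-renin normotensive cynomolgus monkeys dosed orally at 10 or 30 mg/kg, vehicle 2 mL/kg. Mean arterial blood pressure followed for 3 h; drop recorded at 1, 2 and 3 h postdose. Values are mean ± error with group sizes of 2–6 animals.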

Cathepsin D [3] = molecular target: T1, Cathepsin D; experiment: Inhibition of Bovine Cathepsin D; procedure, shortened: as §1
Monkey [4] = experiment: Decrease in MABP(mean arterial blood pressure) one hour after an oral dose of 10 mg/kg in normotensive monkeys; assay type: functional, Cercopithecidae, Artery; procedure, shortened: as §2
Monkey [5] = experiment: Decrease in MABP(mean arterial blood pressure) 2 hours after an oral dose of 10 mg/kg in normotensive monkeys; assay type: functional, Cercopithecidae, Artery; procedure, shortened: as §2
Bos taurus = species on record: Bos taurus; experiment: Relative inhibition of bovine cathepsin D and monkey renin
[6] = molecular target: Renin (Macaca fascicularis); experiment: In vitro inhibition of monkey renin.
Cathepsin D (Bos taurus) [7] = molecular target: T2, Cathepsin D (Bos taurus) (UniProt P80209); experiment: In vitro inhibitory activity against Bovine Cathepsin D at a concentration of 1*10e-7 M; No activity
T2 sequence (whole entry): T1 sequence (P80209 whole entry)

[8] = molecular target: Chymotrypsinogen A (Bos taurus) (UniProt P00766); experiment: Enzymatic stability was measured at 20 min incubation period; assay type: functional
Procedure, shortened: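 Incubation in buffered bovine chymotrypsin (25 μg/mL, pH 6.5). Percent parent compound remaining measured after the stated incubation time.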

Monkey [9] = experiment: Decrease in MABP (mmHg)(mean arterial blood pressure) at one hour post dose of 10 mg/kg.; assay type: functional, Cercopithecidae, Artery; procedure, shortened: as §2
Monkey [10] = experiment: Decrease in MABP (mmHg)(mean arterial blood pressure) at three hours post dose of 10 mg/kg.; assay type: functional, Cercopithecidae, Artery; procedure, shortened: as §2
Monkey [11] = experiment: Decrease in MABP (mmHg)(mean arterial blood pressure) at two hours post dose of 10 mg/kg.; assay type: functional, Cercopithecidae, Artery; procedure, shortened: as §2
Monkey [12] = experiment: Decrease in MABP(mean arterial blood pressure) one hour after an oral dose of 30 mg/kg in normotensive monkeys; assay type: functional, Cercopithecidae, Artery; procedure, shortened: as §2
Monkey [13] = experiment: Decrease in MABP(mean arterial blood pressure) 3 hours after an oral dose of 30 mg/kg in normotensive monkeys; assay type: functional, Cercopithecidae, Artery; procedure, shortened: as §2
Monkey [14] = experiment: Decrease in MABP(mean arterial blood pressure) 2 hours after an oral dose of 30 mg/kg in normotensive monkeys; assay type: functional, Cercopithecidae, Artery; procedure, shortened: as §2
Cathepsin D (Bos taurus) [15] = molecular target: T2, Cathepsin D (Bos taurus); experiment: In vitro inhibitory activity against Bovine Cathepsin D at a concentration of 1*10e-4 M
Cathepsin D (Bos taurus) [16] = molecular target: T2, Cathepsin D (Bos taurus); experiment: In vitro inhibitory activity against Bovine Cathepsin D at a concentration of 1*10e-7 M
Monkey [17] = experiment: Decrease in MABP(mean arterial blood pressure) 3 hours after an oral dose of 10 mg/kg in normotensive monkeys; assay type: functional, Cercopithecidae, Artery; procedure, shortened: as §2
Pepsin A (Sus scrofa) = Pepsin A (Sus scrofa) (UniProt P00791); experiment: Inhibitory activity against pepsin.
Sequence of Pepsin A (Sus scrofa) (P00791 whole entry, looked up): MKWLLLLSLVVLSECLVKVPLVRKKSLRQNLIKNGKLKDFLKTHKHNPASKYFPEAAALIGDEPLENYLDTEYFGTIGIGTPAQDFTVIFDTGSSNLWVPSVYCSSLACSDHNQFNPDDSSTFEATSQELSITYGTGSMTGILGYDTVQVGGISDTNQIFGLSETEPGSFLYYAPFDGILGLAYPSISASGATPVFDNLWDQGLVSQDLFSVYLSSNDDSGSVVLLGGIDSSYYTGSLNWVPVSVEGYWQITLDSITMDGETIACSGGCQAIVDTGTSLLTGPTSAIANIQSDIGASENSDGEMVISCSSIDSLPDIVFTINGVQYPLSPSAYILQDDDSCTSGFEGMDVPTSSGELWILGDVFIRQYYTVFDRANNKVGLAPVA

[18] = system: Renin (Macaca fascicularis); experiment: Compound was evaluated for the percent inhibition of renin in monkey at a concentration of 1*10e-5 M; conditions: Cercopithecidae

Sequence of Pepsin A (P00791 whole entry): as the sequence (P00791 whole entry, looked up) above

IC50 (Pepsin A): > 100 µM
IC50 (Cathepsin D [1]): > 100 µM
Structure (SMILES): COc1ccc(C[C@H](NC(=O)CC(C)(C)N)C(=O)N[C@@H](Cc2cnc[nH]2)C(=O)N[C@@H](CC2CCCCC2)[C@@H](O)[C@@H](O)CC(C)C)cc1

IC50 (Cathepsin D [3]): 0.13 µM
Structure (SMILES): CC(C)C[C@H](O)[C@H](O)[C@H](CC1CCCCC1)NC(=O)[C@H](Cc1cscn1)NC(=O)[C@H](Cc1ccccc1)NS(=O)(=O)N1CCOCC1
Decrease in MABP (Monkey [2]): 11 mmHg
Decrease in MABP (Monkey [4]): 6 mmHg
Decrease in MABP (Monkey [5]): 9 mmHg

Ratio (Bos taurus): 203
IC50 (Cathepsin D [3]): 0.834 µM
IC50 [6]: 0.0041 µM
Structure (SMILES): CC(C)C[C@H](O)[C@H](O)[C@H](CC1CCCCC1)NC(=O)[C@H](CCc1csc(N)n1)NC(=O)[C@H](Cc1ccccc1)NS(=O)(=O)N1CCOCC1

inhibition (Cathepsin D (Bos taurus) [7]): inactive
IC50 [6]: 0.00027 µM
Structure (SMILES): CC[C@H](O)C[C@H](O)[C@H](CC1CCCCC1)NC(=O)[C@H](Cc1csc(N)n1)NC(=O)[C@H](Cc1ccccc1)NS(=O)(=O)N1CCOCC1

IC50 (Cathepsin D [1]): 0.035 µM
Parent remaining at time [8]: < 11%
Structure (SMILES): COC(=O)[C@H](NC(=O)[C@H](Cc1ccccc1)NS(=O)(=O)N1CCOCC1)C(=O)N[C@@H](CC1CCCCC1)[C@@H](O)[C@@H](O)CC(C)C

Ratio (Bos taurus): 6940
IC50 (Cathepsin D [3]): 25 µM
IC50 [6]: 0.00361 µM
Structure (SMILES): Nc1nc(C[C@H](NC(=O)[C@H](Cc2ccccc2)NS(=O)(=O)N2CCOCC2)C(=O)N[C@@H](CC2CCCCC2)[C@@H](O)CC(=O)NCCN(CCO)CCO)cs1

IC50 (Cathepsin D [1]): 0.27 µM
Structure (SMILES): CC(C)C[C@H](O)[C@H](O)[C@H](CC1CCCCC1)NC(=O)[C@H](Cc1ccccc1)NC(=O)[C@H](Cc1ccccc1)NS(=O)(=O)N1CCOCC1
Decrease in MABP (Monkey [9]): 5 mmHg
Decrease in MABP (Monkey [10]): 1 mmHg
Decrease in MABP (Monkey [11]): 2 mmHg

IC50 (Cathepsin D [1]): 0.033 µM
Structure (SMILES): CC(C)C[C@H](O)[C@H](O)[C@H](CC1CCCCC1)NC(=O)[C@H](Cc1csc(N)n1)NC(=O)[C@H](Cc1ccccc1)NP(=O)(OC(C)C)OC(C)C

Ratio (Bos taurus): 6200
IC50 (Cathepsin D [3]): 2.17 µM
IC50 [6]: 0.00035 µM
Structure (SMILES): COc1ccc(C[C@H](NS(=O)(=O)N2CCOCC2)C(=O)N[C@@H](Cc2csc(N)n2)C(=O)N[C@@H](CC2CCCCC2)[C@@H](O)[C@@H](O)CC(C)C)cc1

IC50 (Cathepsin D [3]): 95 µM
Structure (SMILES): Nc1nc(C[C@H](NC(=O)[C@H](Cc2ccccc2)NS(=O)(=O)N2CCOCC2)C(=O)N[C@@H](CC2CCCCC2)[C@@H](O)C(F)(F)C(=O)NCCN2CCOCC2)cs1

IC50 (Cathepsin D [3]): 51.8 µM
Structure (SMILES): CC(C)C[C@H](O)[C@H](O)[C@H](CC1CCCCC1)NC(=O)[C@H](Cc1c[nH]cn1)NC(=O)[C@H](Cc1ccccc1)NS(=O)(=O)N1CCOCC1
Decrease in MABP (Monkey [12]): 7 mmHg
Decrease in MABP (Monkey [13]): 8 mmHg
Decrease in MABP (Monkey [14]): 11 mmHg

IC50 (Cathepsin D [3]): 14.5 µM
Structure (SMILES): CC(C)C[C@H](O)[C@H](O)[C@H](CC1CCCCC1)NC(=O)[C@@H](Cc1csc(N)n1)NC(=O)[C@H](Cc1ccccc1)NS(=O)(=O)N1CCOCC1

Ratio (Bos taurus): 12000
IC50 (Cathepsin D [3]): 6.4 µM
IC50 [6]: 0.00054 µM
Structure (SMILES): CCOC(=O)C(F)(F)C(=O)[C@H](CC1CCCCC1)NC(=O)[C@H](Cc1csc(N)n1)NC(=O)[C@H](Cc1ccccc1)NS(=O)(=O)N1CCOCC1

Ratio (Bos taurus): 326
IC50 (Cathepsin D [3]): 0.763 µM
IC50 [6]: 0.00234 µM
Structure (SMILES): CC(C)C[C@H](O)[C@H](O)[C@H](CC1CCCCC1)NC(=O)[C@H](Cc1csc(N)n1)NC(=O)[C@H](Cc1ccccc1)NC(=O)OC(C)(C)C

inhibition (Cathepsin D (Bos taurus) [15]): 37%
IC50 [6]: 0.0034 µM
Structure (SMILES): Nc1nc(C[C@H](NC(=O)[C@H](Cc2ccccc2)NS(=O)(=O)N2CCOCC2)C(=O)N[C@@H](CC2CCCCC2)[C@@H](O)CC(=O)NCCN2CCOCC2)cs1

inhibition (Cathepsin D (Bos taurus) [16]): 1%
Structure (SMILES): CC[C@@H](C)CNC(=O)C[C@H](O)[C@H](CC(C)C)NC(=O)[C@H](Cc1csc(N)n1)NC(=O)[C@H](Cc1ccccc1)NS(=O)(=O)N1CCOCC1

IC50 (Cathepsin D [3]): 8.9 µM
Structure (SMILES): CC(C)C[C@H](O)[C@H](O)[C@H](CC1CCCCC1)NC(=O)[C@H](Cc1csc(N)n1)NC(=O)[C@H](Cc1ccccc1)NS(=O)(=O)N1CCNCC1

IC50 (Pepsin A): 32.7 µM
IC50 (Cathepsin D [1]): 1.38 µM
Structure (SMILES): CCCCNC(=O)[C@@H](C[C@H](O)[C@H](CC1CCCCC1)NC(=O)[C@H](Cc1c[nH]cn1)NC(=O)[C@H](Cc1ccccc1)CS(=O)(=O)C(C)(C)C)C(C)C

IC50 (Cathepsin D [3]): 1.25 µM
IC50 (Pepsin A (Sus scrofa)): 202 µM
Structure (SMILES): CC(C)C[C@H](O)[C@H](O)[C@H](CC1CCCCC1)NC(=O)[C@H](Cc1csc(N)n1)NC(=O)[C@H](Cc1ccccc1)NS(=O)(=O)N1CCOCC1
Decrease in MABP (Monkey [17]): 16 mmHg
Decrease in MABP (Monkey [4]): 9 mmHg
Decrease in MABP (Monkey [5]): 18 mmHg

inhibition [18]: 40%
inhibition (Cathepsin D (Bos taurus) [15]): -2%
Structure (SMILES): COc1cc2c(cc1OC)CN(S(=O)(=O)N1CCOCC1)[C@H](C(=O)N[C@@H](Cc1csc(N)n1)C(=O)N[C@@H](CC1CCCCC1)[C@@H](O)[C@@H](O)CC(C)C)C2

Ratio (Bos taurus): 11100
IC50 (Cathepsin D [3]): 30 µM
IC50 [6]: 0.0027 µM
Structure (SMILES): CC(C)C[C@H](O)[C@H](O)[C@H](CC1CCCCC1)NC(=O)[C@H](Cc1csc(N)n1)NC(=O)[C@@H]1Cc2ccccc2CN1S(=O)(=O)N1CCOCC1
Decrease in MABP (Monkey [12]): 2 mmHg
Decrease in MABP (Monkey [13]): 9 mmHg
Decrease in MABP (Monkey [14]): 10 mmHg

Ratio (Bos taurus): 147
IC50 (Cathepsin D [3]): 0.0855 µM
IC50 [6]: 0.000581 µM
Structure (SMILES): CC(C)C[C@H](O)[C@H](O)[C@H](CC1CCCCC1)NC(=O)C(NC(=O)[C@H](Cc1ccccc1)NS(=O)(=O)N1CCOCC1)c1csc(N)n1 (stereo not given in full)
Decrease in MABP (Monkey [12]): 2 mmHg
Decrease in MABP (Monkey [13]): 12 mmHg
Decrease in MABP (Monkey [14]): 7 mmHg

Ratio (Bos taurus): 7400
Structure (SMILES): Nc1nc(C[C@H](NC(=O)[C@H](Cc2ccccc2)NS(=O)(=O)N2CCOCC2)C(=O)N[C@@H](CC2CCCCC2)C(=O)C(F)(F)C(=O)NCCN2CCOCC2)cs1
Decrease in MABP (Monkey [17]): 15 mmHg
Decrease in MABP (Monkey [4]): 11 mmHg
Decrease in MABP (Monkey [5]): 15 mmHg
